Compound activity: PubChem BioAssay, several laboratories
HCT116 bCat-KO = primary screen for growth suppressors in beta-catenin knockout HCT116 cells (colon tumor, human); viability, % at 10 µM; AID 818, 2007; HCT116 beta-catenin knockout viability, CellTiter-Glo, 60 h; active compounds read low; 1.5% of 140,000 active;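 active = viability at or under a set limit, the compound median less 4 SD, cut at about 6% in these data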;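 also: 0% = Hyamine 1622 control at 20 µM and 100% = untreated cell control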
H69AR growth 86K = proliferation blockers of H69AR lung cancer cells, primary screen, cell-based, human, 86K library | H69AR lung tumor viability, ATP luminescence, 72 h; active compounds read low | viability, % at 10 µM | 6% of 85,000 active;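 active = viability at or below 40%; inactive = viability above 40%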;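 also: multidrug resistant small cell line overexpressing MRP-1 efflux transporter; 100% = mean luminescence of untreated control wells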
HUVEC prolif 384 = inhibitors of HUVEC proliferation, primary screen, cell-based, 384-well; CellTiter-Glo luminescence, 72 h; active compounds read low; viability, % at 10 µM (by protocol); 1.1% of 86,000 active; AID 648, 2007;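 active = viability at or below 30%; inactive = viability above 30%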;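 also: 100% = median luminescence of DMSO-only cell control wells on each plate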
HCT116 PTEN-null = growth suppression of PTEN-null HCT116, primary screen, cell-based, CellTiter-Glo. 1.2% of 140,000 active. HCT116 PTEN-null viability, 60 h; active compounds read low. AID 827, 2007. viability, % at 10 µM;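 active = viability at or below a set limit, 4 SD under the median of all tested compounds, cut at about 3.7% in these data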;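 also: PTEN knockout HCT116 line with beta catenin targeted HCT116 as companion control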
Lung fibro prol = antiproliferative effect on LL 47 fibroblasts – human, LL 47 cells, CellTiter-Glo luminescence, primary screen; LL 47 human lung fibroblast viability, ATP luminescence; active compounds read low; viability, % at 10 µM; 1.1% of 85,000 active;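 active = viability at or below 50% in the single dose screen; inactive = viability above 50%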;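 also: compound exposure lasted 72 h before the ATP readout; 100% = median luminescence of untreated cell-only wells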
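Times – overnight cell rest, 72 h compound treatment at 37 °C · Test system – human lung fibroblast line LL 47, low passage · Amount – 1,150 cells in each well · Controls – cell-only wells, no compound · Doses – 0.1% DMSO in all compound wells · Measured by – CellTiter-Glo luminescence · Buffer or medium – IMEM plus 15% FBS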
PTK2B oligo ant = antagonists of Pyk2 self-association, primary screen, Q293 cells, FERM NanoBiT luminescence, HTS; Protein-tyrosine kinase 2-beta (Homo sapiens), Q14289; active compounds read low; z-score (the deposit names both 25 µM and 10 µM); 0.83% of 99,000 active;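 active = Z-score of -3 or lower, scaled per plate to the spread of control and sample wells; inactive = z-score above -3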;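 also: negative z-score means lost luminescence so less FERM oligomerization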
An asterisk follows results filed as active; · = no result shown. Only a selection was taken, and hits are over-represented in it overall.

SMILES	HCT116 bCat-KO	H69AR growth 86K	HUVEC prolif 384	HCT116 PTEN-null	Lung fibro prol	PTK2B oligo ant
CCn1c2ccccc2c2cc(/C=N/n3cnnc3)ccc21	90.7	74.0	109.2	77.9	80.0	-1.58
CCn1c(SCC(=O)Nc2cc(C)on2)nc2sc3c(c2c1=O)CCCC3	14.4	7.1*	78.5	2.3*	15.2*	-0.37
COc1ccc(Cl)cc1N1CCN(CCNC(=O)Nc2ccccc2C)CC1	54.8	19.2*	5.3*	50.4	74.6	0.98
CCCCn1c(CCC)nc([N+](=O)[O-])c1Sc1ccc(Cl)cn1	16.2	2.4*	77.1	13.7	72.0	-0.99
CC(C(=O)N1CCN(c2ccc(Cl)cc2)CC1)c1ncc(C(F)(F)F)cc1Cl (stereo not drawn)	47.3	·	·	56.9	·	0.6
COc1ccc(OC)c(/C=N/c2oc(-c3ccco3)c(-c3ccco3)c2C#N)c1	3.5*	43.1	84.6	5.4	93.9	0.11
COC(=O)c1ccc2c(c1)C(C)(C)C(/C=C/c1ccc(O)cc1)=[N+]2C	1.9*	·	·	1.7*	·	-0.31
CCSc1nnc(NC(=O)CSc2c(Cl)cccc2Cl)s1	83.1	73.5	96.2	70.6	92.8	-3.18*
Cc1ccc(NC(=O)NC2CCN(CC(=O)Nc3nccs3)CC2)cc1	102.5	75.3	97.6	112.0	99.7	0.32
Cc1ccc(C(=O)Nc2nc(C(C)(C)C)cs2)s1	52.7	90.8	104.7	82.6	71.3	-1.94
O=C(/C=C/NNC(=O)c1ccccc1)c1ccccc1	87.0	87.4	100.9	90.9	19.9*	-0.68
COc1ccccc1NC(=O)CN1C(=O)C(C)SC(C)C1=O (stereo not drawn)	89.2	·	·	91.9	·	·
COc1ccc(CCn2c(N)c(C(=O)NCc3ccco3)c3nc4ccccc4nc32)cc1OC	35.4	24.1*	80.5	25.4	111.3	-1.66
CC1(C)Cc2c(c(N3CCOCC3)nc3snc(NC(=O)c4ccccc4)c23)CO1	99.1	36.5*	110.2	102.0	94.0	0.79
CCC(c1nnnn1Cc1ccco1)N(Cc1ccccc1OC)Cc1cc2cc(C)ccc2[nH]c1=O (stereo not drawn)	55.4	78.8	81.3	40.0	85.9	1.24
COCCNC(=O)c1cc(-c2ccccc2OC)on1	60.4	36.3*	90.4	57.8	95.1	·
Cc1ccc(NC(=O)CSc2nnnn2-c2ccc3c(c2)OCO3)cc1C	35.0	102.8	69.3	54.2	87.6	0.84
COc1ccccc1NC(=S)N1CCN(Cc2ccc3c(c2)OCO3)CC1	87.4	·	·	97.2	·	·
COCCCn1c2nc3ccccc3nc2c2c(=O)n(Cc3ccc(Cl)cc3)cnc21	59.6	93.3	63.5	48.9	83.0	-2.44
CCN(CC)S(=O)(=O)c1ccc(N2CCOCC2)c(NC(=O)c2c3c(nc4ccccc24)CCC3)c1	92.4	·	·	92.6	·	·
Cc1cc2nc(Sc3c([N+](=O)[O-])nc(C)n3Cc3ccccc3)[nH]c2cc1C	4.6*	·	·	2.8*	·	·
Fc1cccc(Oc2nc3ccccc3n3cccc23)c1	85.6	·	·	79.6	·	1.21
Cc1ccc(-c2csc3nc(SCC(N)=O)n(Cc4ccccc4)c(=O)c23)cc1	66.6	·	·	54.6	·	·
COc1ccc(CS(=O)(=O)/C(Cl)=C(/Cl)C(=O)Nc2ccc(OC)nc2)cc1	6.5	0.0*	2.6*	4.1	4.8*	-1.32
CC(C)[C@H](NC(=O)OC(C)(C)C)c1nnc(S(=O)(=O)Cc2c(F)cccc2Cl)o1	·	0.9*	55.6	·	2.6*	-2.28
Nc1cc(C(F)(F)F)cc2c1SCC(=O)N2	83.1	·	·	84.3	·	·
CCCC1OC23CCCCC2C(C#N)(C(=N)O3)C1(C#N)C#N (stereo not drawn)	106.3	21.6*	83.1	101.3	73.5	-0.04
C=CCc1cc(C)ccc1OCCOCCn1ccnc1	87.7	·	·	86.1	·	·
COc1ccc(-c2cc(C(=O)OCC(=O)Nc3cc(C)on3)c3ccccc3n2)cc1OC	81.4	·	·	91.6	·	-0.98
